This passage reports MIC80 results from ChEMBL document CHEMBL1806457, “Synthesis and antimicrobial evaluation of new benzofuran derivatives” (2011).

Structures are written as SMILES. ≈ marks a conversion by molar mass, not a printed value.

Holding throughout (format): functional
One assay deals with Bacillus subtilis. In words: Antibacterial activity against 1 x 10^4 cfu/mL Bacillus subtilis ATCC 33712 after 24 hrs by NCCLS M7-A6 microtiter broth dilution method. The settings on record: ATCC 33712, 24 h. Background: Dilution methods test growth across graded concentrations, often in twofold steps.
For assay [1], the system named is Staphylococcus aureus. As to the kind of experiment: Antibacterial activity against 1 x 10^4 cfu/mL Staphylococcus aureus ATCC 29213 after 24 hrs by NCCLS M7-A6 microtiter broth dilution method. The settings on record: ATCC 29213, 24 h.
Assay [2] has as its system Staphylococcus aureus. As to the kind of experiment: Antibacterial activity against 1 x 10^4 cfu/mL methicillin-resistant Staphylococcus aureus ATCC 700699 after 24 hrs by NCCLS M7-A6 microtiter broth dilution method. The settings on record: ATCC 700699, 24 h. In short, it runs like this: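 Bacteria pre-cultured in LB broth 24 h at 37 °C. Colonies suspended in sterile saline and adjusted to 0.5 McFarland (625 nm, 1–2 × 10⁸ cfu/mL), then diluted 1:10,000 in LB. Compounds from a 4 mg/mL DMSO stock were two-fold serially diluted across a 96-well plate, 200 down to 0.39 µg/mL. MIC80 was the lowest concentration preventing visible growth (>80% inhibition).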

The test system of a further assay is Candida albicans. In words: microbe, parasite or virus in culture. The settings on record: ATCC 6258, 48 h.
A further assay concerns Escherichia coli. In words: Antibacterial activity against 1 x 10^4 cfu/mL Escherichia coli ATCC 11303 after 24 hrs by NCCLS M7-A6 microtiter broth dilution method. The settings on record: ATCC 11303, 24 h.

For `COc1ccc(-c2oc3ccc(C)cc3c2C(=O)c2cc(OC)cc(OC)c2)cc1`, the MIC80 in the assay with Bacillus subtilis, with Staphylococcus aureus [1], in the assay on Staphylococcus aureus [2], in the assay with Candida albicans and against Escherichia coli was greater than 200 µg/mL each time.
With `COc1ccc(C(=O)c2c(-c3ccc(OC)cc3)oc3ccc(C)cc23)cc1`, the MIC80 with Bacillus subtilis, against Staphylococcus aureus [1], against Staphylococcus aureus [2], against Candida albicans and in the assay with Escherichia coli was greater than 200 µg/mL throughout.
As for `COc1ccc(-c2oc3ccc(C)cc3c2C(=O)c2cccc(OC)c2OC)cc1`, the MIC80 in the assay on Bacillus subtilis, with Staphylococcus aureus [1], in the assay on Staphylococcus aureus [2], against Candida albicans and in the assay with Escherichia coli was greater than 200 µg/mL in each case.
With `COc1ccc(-c2oc3ccc(C)cc3c2C(=O)c2cc(OC)c(OC)c(OC)c2)cc1`, the MIC80 in the assay with Bacillus subtilis, in the assay with Staphylococcus aureus [1], with Staphylococcus aureus [2], against Candida albicans and in the assay on Escherichia coli was greater than 200 µg/mL throughout.
As to `COc1ccc(-c2oc3ccc(C)cc3c2C(=O)c2ccc(Cl)cc2)cc1`, the MIC80 in the assay on Bacillus subtilis, against Staphylococcus aureus [1], with Staphylococcus aureus [2], against Candida albicans and in the assay on Escherichia coli was greater than 200 µg/mL in each case.
For the compound `COc1ccc(-c2oc3ccc(C)cc3c2C(=O)c2cc(Cl)cc(Cl)c2)cc1`, the MIC80 against Bacillus subtilis, in the assay on Staphylococcus aureus [1], against Staphylococcus aureus [2], in the assay on Candida albicans and against Escherichia coli was greater than 200 µg/mL in each case.
For `COc1ccc(-c2oc3ccc(C)cc3c2C(=O)c2cc(F)c(F)cc2Br)cc1`, the MIC80 against Bacillus subtilis, in the assay with Staphylococcus aureus [1], in the assay on Staphylococcus aureus [2], in the assay on Candida albicans and with Escherichia coli was greater than 200 µg/mL throughout.
For the compound `COc1ccc(-c2oc3ccc(C)cc3c2C(=O)c2ccccc2Br)cc1`, the MIC80 in the assay on Bacillus subtilis is 0.78 µg/mL (≈ 1.85 µM); in the assay with Staphylococcus aureus [1] it was greater than 200 µg/mL; with Staphylococcus aureus [2], greater than 200 µg/mL; in the assay with Candida albicans, greater than 200 µg/mL; against Escherichia coli it was greater than 200 µg/mL.
For the compound `COc1ccc(-c2oc3ccc(C)cc3c2C(=O)c2ccc(O)cc2)cc1`, the MIC80 was 0.78 µg/mL (≈ 2.18 µM) in the assay with Bacillus subtilis; less than 0.39 µg/mL in the assay on Staphylococcus aureus [1]; 0.78 µg/mL (≈ 2.18 µM) with Staphylococcus aureus [2]; greater than 200 µg/mL in the assay on Candida albicans; 0.78 µg/mL (≈ 2.18 µM) in the assay with Escherichia coli.
For `COc1ccc(-c2oc3ccc(C)cc3c2C(=O)c2ccc(O)c(C)c2)cc1`, the MIC80 was 1.56 µg/mL (≈ 4.19 µM) against Bacillus subtilis; 0.78 µg/mL (≈ 2.09 µM) in the assay with Staphylococcus aureus [1]; 0.78 µg/mL (≈ 2.09 µM) in the assay with Staphylococcus aureus [2]; greater than 200 µg/mL against Candida albicans; 0.78 µg/mL (≈ 2.09 µM) in the assay on Escherichia coli.
In the case of `COc1ccc(-c2oc3ccc(C)cc3c2C(=O)c2cc(O)cc(OC)c2)cc1`, the MIC80 in the assay with Bacillus subtilis is 0.78 µg/mL (≈ 2.01 µM); with Staphylococcus aureus [1], less than 0.39 µg/mL; against Staphylococcus aureus [2] it was 0.78 µg/mL (≈ 2.01 µM); in the assay with Candida albicans, greater than 200 µg/mL; with Escherichia coli, 0.78 µg/mL (≈ 2.01 µM).
Turning to `COc1ccc(-c2oc3ccc(C)cc3c2C(=O)c2cccc(OC)c2O)cc1`, the MIC80 against Bacillus subtilis, in the assay with Staphylococcus aureus [1], in the assay on Staphylococcus aureus [2], in the assay with Candida albicans and in the assay on Escherichia coli was greater than 200 µg/mL in each case.
With `COc1ccc(-c2oc3ccc(C)cc3c2C(=O)c2ccc(O)c(I)c2)cc1`, the MIC80 in the assay with Bacillus subtilis is 1.56 µg/mL (≈ 3.22 µM); in the assay on Staphylococcus aureus [1], 0.78 µg/mL (≈ 1.61 µM); in the assay on Staphylococcus aureus [2] it was 0.78 µg/mL (≈ 1.61 µM); against Candida albicans, greater than 200 µg/mL; with Escherichia coli it was 3.12 µg/mL (≈ 6.44 µM).
With `CO/N=C(\C(=O)N[C@@H]1C(=O)N2C(C(=O)O)=C(COC(C)=O)CS[C@H]12)c1csc(N)n1` [CEFOTAXIME], the MIC80 in the assay with Bacillus subtilis is 0.78 µg/mL (≈ 1.71 µM); against Staphylococcus aureus [1], 3.12 µg/mL (≈ 6.85 µM); in the assay with Staphylococcus aureus [2], 3.12 µg/mL (≈ 6.85 µM); against Escherichia coli it was greater than 200 µg/mL.
For `CC(C)(O/N=C(\C(=O)N[C@@H]1C(=O)N2C(C(=O)[O-])=C(C[n+]3ccccc3)CS[C@H]12)c1csc(N)n1)C(=O)O` [CEFTAZIDIME], the MIC80 against Bacillus subtilis is 6.25 µg/mL (≈ 11.4 µM); in the assay on Staphylococcus aureus [1], 0.78 µg/mL (≈ 1.43 µM); against Staphylococcus aureus [2], 12.5 µg/mL (≈ 22.9 µM); with Escherichia coli it was greater than 200 µg/mL.
Compound `CC(=O)N1CCN(c2ccc(OCC3COC(Cn4ccnc4)(c4ccc(Cl)cc4Cl)O3)cc2)CC1` (centres undefined) [KETOCONAZOLE] had an MIC80 in the assay with Candida albicans of less than 0.39 µg/mL.
The same measure, in the same setting: next, `Clc1ccc(COC(Cn2ccnc2)c2ccc(Cl)cc2Cl)c(Cl)c1.O=[N+]([O-])O` (centres undefined) [MICONAZOLE NITRATE]: less than 0.39 µg/mL.
As to `CC1(C)S[C@@H]2[C@H](NC(=O)Cc3ccccc3)C(=O)N2[C@H]1C(=O)[O-].[Na+]` [PENICILLIN G SODIUM], the MIC80 is less than 0.39 µg/mL against Bacillus subtilis, 3.12 µg/mL against Staphylococcus aureus [1], 3.12 µg/mL against Staphylococcus aureus [2] and 0.78 µg/mL in the assay with Escherichia coli.
As to `Oc1ccc(/C=C/c2cc(O)cc(O)c2)cc1` [RESVERATROL], the MIC80 against Bacillus subtilis is 25 µg/mL (≈ 110 µM); in the assay with Staphylococcus aureus [1] it was 25 µg/mL (≈ 110 µM); against Staphylococcus aureus [2], 25 µg/mL (≈ 110 µM); in the assay on Candida albicans, greater than 200 µg/mL; against Escherichia coli it was 25 µg/mL (≈ 110 µM).
